Source: ChEMBL document CHEMBL1121946, “Antiallergy agents. 2. 2-Phenyl-5-(1H-tetrazol-5-yl)pyrimidin-4(3H)-ones” (1982)

How the values were obtained:
Rattus norvegicus [1] = assay: Antiallergic activity in the passive cutaneous anaphylaxis (PCA) model in the rat was determined after oral administration; assay type: functional; details: read-out: ID50 (the source's name)
Procedure, shortened: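 Male Sprague-Dawley rats underwent a modified Ovary PCA screen, with challenge 24 h after sensitization. Compounds were solubilized in aqueous NaHCO3 when possible; otherwise they were suspended in aqueous sodium citrate containing Tween 40/sodium carboxymethylcellulose. Dosing was oral, 10 min prior to antigen challenge.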

Rattus norvegicus [2] = assay: Antiallergic activity in the passive cutaneous anaphylaxis (PCA) model in the rat was determined after iv administration; assay type: functional; details: read-out: ID50 (the source's name)
Procedure, shortened: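 Rat PCA screen (modified Ovary method) in male Sprague-Dawley rats, with a 24 h interval between sensitization and antigen challenge. Compounds were dissolved in aqueous NaHCO3 where possible; otherwise they were suspended in aqueous sodium citrate with Tween 40/sodium carboxymethylcellulose. Dosing was intravenous, 1 min before antigen challenge.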

Compound	ED50 (Rattus norvegicus [1])	ED50 (Rattus norvegicus [2])
COc1ccccc1-c1ncc(-c2nn[nH]n2)c(O)n1	0.1 mg/kg	
CCCOc1ccc([N+](=O)[O-])cc1-c1ncc(-c2nn[nH]n2)c(O)n1	5 mg/kg	
CCCOc1ccc(N(C)C)cc1-c1ncc(-c2nn[nH]n2)c(O)n1	0.4 mg/kg	
Oc1nc(-c2ccccc2)ncc1-c1nn[nH]n1	100 mg/kg	
C=CCOc1ccccc1-c1ncc(-c2nn[nH]n2)c(O)n1	0.24 mg/kg	
CCOc1ccccc1-c1ncc(-c2nn[nH]n2)c(O)n1	0.09 mg/kg	0.02 mg/kg
CCCCCOc1ccccc1-c1ncc(-c2nn[nH]n2)c(O)n1	0.4 mg/kg	
CCCOc1ccc(OC)cc1-c1ncc(-c2nn[nH]n2)c(O)n1	0.03 mg/kg	
Oc1nc(-c2ccccc2OCC2CC2)ncc1-c1nn[nH]n1	0.07 mg/kg	
CCCOc1ccccc1-c1ncc(-c2nn[nH]n2)c(O)n1	0.04 mg/kg	0.004 mg/kg
CCCOc1ccc(N)cc1-c1ncc(-c2nn[nH]n2)c(O)n1	0.1 mg/kg	
CCCCOc1ccccc1-c1ncc(-c2nn[nH]n2)c(O)n1	0.07 mg/kg	
CCC(C)Oc1ccccc1-c1ncc(-c2nn[nH]n2)c(O)n1 (stereo not given)	0.05 mg/kg	
CC(C)COc1ccccc1-c1ncc(-c2nn[nH]n2)c(O)n1	0.1 mg/kg	
O=C([O-])c1cc(=O)c2c(OCC(O)COc3cccc4oc(C(=O)[O-])cc(=O)c34)cccc2o1.[Na+].[Na+] [CROMOLYN SODIUM]	> 30 mg/kg	0.3 mg/kg
CC(C)Oc1ccccc1-c1ncc(-c2nn[nH]n2)c(O)n1	0.04 mg/kg	0.02 mg/kg
